Measurements reported in ChEMBL document CHEMBL1139840, “Design and synthesis of glycoside inhibitors of glioma and melanoma growth” (2007).

Experiments:
A-375 = test: Antimitotic activity against human A375 cells by [3H]thymidine incorporation assay; assay type: functional; conditions: A-375, 24 h, read-out: ID50 (the source's name)
Method in brief: (§1)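 Cells seeded at 1 × 10⁴/well in DMEM with 10% FCS and left 6 h to attach, then serum-starved 36 h. Compounds added in DMEM with 1% FCS, in triplicate, for 24 h. A 6 h [³H]thymidine pulse (0.5 µCi/well) followed, then SDS lysis and scintillation counting. % inhibition was scaled between 10% FCS (high) and serum-free (low) controls. ID₅₀ came from sigmoidal fits of triplicate dose-response data.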

C6 = test: Antimitotic activity against rat C6 cells by [3H]thymidine incorporation assay; assay type: functional; conditions: C6, 24 h, read-out: ID50 (the source's name); method in brief: as §1
[1] = Antimitotic activity against human U373 cells by [3H]thymidine incorporation assay; assay type: functional, U-373MG ATCC; conditions: U373 MG, read-out: ID50 (the source's name)
[2] = Antimitotic activity against rat stromal cells by [3H]thymidine incorporation assay; assay type: functional; conditions: read-out: ID50 (the source's name)

Row | IC50 (A-375) [µM] | IC50 (C6) [µM] | IC50 [1] [µM] | IC50 [2] [µM] | SMILES
1 | 2.3 | 11 | 3.2 | – | CCCCCCCCCCCCCCCCO[C@H]1O[C@H](COCC(CO)(CO)COS(=O)(=O)O)[C@@H](O)[C@H](O)[C@H]1NC(=O)CCCC
2 | > 50 | > 50 | > 50 | – | CC(=O)N[C@H]1[C@@H](OCCCCc2ccccc2)O[C@H](CO)[C@@H](O)[C@@H]1O
3 | > 50 | > 50 | > 50 | – | CCCCCCCCO[C@H]1O[C@H](CO)[C@@H](O)[C@H](O)[C@H]1NC(C)=O
4 | > 50 | > 50 | > 50 | – | CC(=O)N[C@H]1[C@@H](OCc2ccccc2)O[C@H](CO)[C@@H](O)[C@@H]1O
5 | 9.3 | 8.6 | 6.7 | – | CCCCC(=O)N[C@H]1[C@@H](OCCc2ccccc2)O[C@H](COCC(CO)(CO)COS(=O)(=O)O)[C@@H](O)[C@@H]1O
6 | 29.3 | 13 | > 50 | – | CCCCCCCCCCCCCCCCO[C@H]1O[C@H](CO)[C@@H](O)[C@H](O)[C@H]1NC(C)=O
7 | > 50 | > 50 | > 50 | – | CCCCCCCCO[C@H]1O[C@H](CO)[C@@H](O)[C@H](O)[C@H]1NC(=O)c1ccccc1
8 | 3 | – | 4.6 | – | CCCCCCCCCCCCCCCCO[C@H]1O[C@H](COCC(O)CO)[C@@H](O)[C@H](O)[C@H]1NC(=O)CCCC (stereo not given in full)
9 | 17 | 18.3 | 27.3 | – | CCCCCCCCCCCCCCCCO[C@H]1O[C@H](COCC(CO)(CO)CO)[C@@H](O)[C@H](O)[C@H]1NC(=O)CCCC
10 | 2.2 | – | 4.9 | – | CCCCCCCCCCCCCCCCO[C@H]1O[C@H](COC[C@H](O)CO)[C@@H](O)[C@H](O)[C@H]1NC(=O)CCCC
11 | > 50 | > 50 | > 50 | – | C=CCCC(=O)N[C@H]1[C@@H](OCCCCCCCCCCCCCCCC)O[C@H](CO)[C@@H](O)[C@@H]1O
12 | 6 | 12 | 13.3 | – | CCCCCCCC/C=C\CCCCCCCC(=O)N[C@H]1[C@@H](OCCCCCCCC)O[C@H](CO)[C@@H](O)[C@@H]1O
13 | > 50 | > 50 | > 50 | – | C=CCCC(=O)N[C@H]1[C@@H](OCCc2ccccc2)O[C@H](COS(=O)(=O)O)[C@@H](O)[C@@H]1O
14 | > 50 | > 50 | > 50 | – | C=CCCC(=O)N[C@H]1[C@@H](OCCc2ccccc2)O[C@H](CO)[C@@H](O)[C@@H]1OS(=O)(=O)O
15 | 7.2 | 22.6 | 33 | – | C=CCCC(=O)N[C@H]1[C@@H](OCCCCCCCCCCCCCCCC)O[C@H](CO)[C@@H](O)[C@@H]1OS(=O)(=O)O
16 | 0.6 | 13 | 13 | 40 | CCCCCCCC/C=C\CCCCCCCCO[C@H]1O[C@H](COS(=O)(=O)O)[C@@H](O)[C@H](O)[C@H]1NC(C)=O
17 | 13.3 | 11.9 | 20.6 | – | CCCCCCCC/C=C\CCCCCCCC(=O)N[C@H]1[C@@H](OCCCCCCCC)O[C@H](COCC(CO)(CO)CO)[C@@H](O)[C@@H]1O
18 | > 50 | > 50 | > 50 | – | CC(=O)N[C@H]1[C@@H](OCCc2ccccc2)O[C@H](CO)[C@@H](O)[C@@H]1O
19 | 16 | 5.4 | 15.6 | – | CCCCCCCC/C=C\CCCCCCCC(=O)N[C@H]1[C@@H](OCCCCCCCC)O[C@H](CO)[C@@H](O)[C@@H]1OS(=O)(=O)O
20 | 15.6 | 5.6 | 12.6 | – | CCCCCCCC/C=C\CCCCCCCC(=O)N[C@H]1[C@@H](OCCCCCCCC)O[C@H](COS(=O)(=O)O)[C@@H](O)[C@@H]1O
21 | 3.4 | – | 5.6 | – | CCCCCCCCCCCCCCCCO[C@H]1O[C@H](COC[C@@H](O)CO)[C@@H](O)[C@H](O)[C@H]1NC(=O)CCCC
22 | > 50 | > 50 | > 50 | – | CCCCC(=O)N[C@H]1[C@@H](OCCc2ccccc2)O[C@H](COCC(CO)(CO)CO)[C@@H](O)[C@@H]1O
23 | 4.8 | 1.3 | 4.6 | 10 | CCCCCCCC/C=C\CCCCCCCCO[C@H]1O[C@H](CO)[C@@H](O)[C@H](O)[C@H]1NC(C)=O
24 | 2.1 | 12.3 | 9.6 | – | CCCCCCCC/C=C\CCCCCCCCO[C@H]1O[C@H](CO)[C@@H](O)[C@H](OS(=O)(=O)O)[C@H]1NC(C)=O
25 | > 50 | > 50 | > 50 | – | C=CCCC(=O)N[C@H]1[C@@H](OCCc2ccccc2)O[C@H](CO)[C@@H](O)[C@@H]1O
26 | > 50 | > 50 | > 50 | – | CCCCC(=O)N[C@H]1[C@@H](OCCc2ccccc2)O[C@H](COCC(O)CO)[C@@H](O)[C@@H]1O (mixture of isomers)
27 | 9.3 | 2.6 | 3.3 | – | CCCCCCCCCCCCCCCCO[C@H]1O[C@H](COCC(O)CO)[C@@H](O)[C@H](O)[C@H]1NC(=O)CCCCCCCCCCCCCCC (mixture of isomers)
